{
  "source": "paper PMC8525972",
  "about": "(mAbs, 2021)",
  "key": {"murine-IgG1": {"test_system": "murine-IgG1", "assay": "Fluorescence intensity, murine IgG1 in CHO cell culture fluid", "format": "binding", "procedure,_shortened": "(§1)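 CHO-S cells grown in CD CHO medium with 4 mM L-glutamine to 3.31 × 10^6 cells/mL at 96.1% viability. Fluid clarified by 8000×g for 30 min, then 0.2 µm filtration. Antibody spiked into this fluid and mixed 1:1 with 100 nM Fc-III probe in PBS; read immediately at Ex 485/Em 535 nm. Detection limit is signal above blank + 3 StdDev of blank.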"}, "[1]": {"assay": "Fluorescence intensity of probe with hydroxypropyl-β-cyclodextrin", "format": "physicochemical", "conditions": "50 nM probe; increasing HP-β-cyclodextrin"}, "IgG [2]": {"test_system": "IgG", "conditions": "cited from earlier work"}, "polyclonal human IgG [3]": {"test_system": "polyclonal human IgG", "assay": "Fluorescence intensity, human IgG in CHO cell culture fluid", "format": "binding", "procedure,_shortened": "as §1"}, "polyclonal human IgG [4]": {"test_system": "polyclonal human IgG", "assay": "Fluorescence polarization, human IgG in CHO cell culture fluid", "format": "binding", "conditions": "100 nM probe in CHO-CCF"}, "murine IgG1": {"test_system": "murine IgG1", "conditions": "ref [41]; cited from earlier work"}, "human IgG [5]": {"test_system": "human IgG", "assay": "Fluorescence intensity mix-and-read assay, human IgG titration", "format": "binding", "procedure,_shortened": "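Human IgG (0–2.5 g/L) diluted in PBS and mixed 1:1 with fluorescein-Ahx-labelled Fc-III peptide probe in PBS; probe tested at 25–500 nM, and at 50 nM and 2000 nM for linear quantitation. Plate read immediately, intensity at Ex 485/Em 535 nm. Normalised intensity is the fold change over probe alone without IgG.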"}, "human IgG [6]": {"test_system": "human IgG", "assay": "Fluorescence polarization mix-and-read assay, human IgG titration", "format": "binding", "conditions": "50 nM probe, human IgG 0 to 2.5 g/L", "procedure,_shortened": "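Fluorescein-labelled probes (Fc-III peptide, protein G, peptide-H) at 50 nM mixed with human IgG at 0–2.5 g/L in PBS. Polarisation read immediately at Ex 485/Em 535 nm. mP is (I∥ − I⊥)/(I∥ + I⊥) × 1000. Curves fitted with a 4-parameter logistic.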"}, "human IgG [7]": {"test_system": "human IgG", "conditions": "ref [40],[41]; cited from earlier work"}, "[8]": {"molecular_target": "adalimumab biosimilar IgG1 (Homo sapiens, UniProt P01857)", "sequence (P01857 1-330 isoform P01857-1, other chains not shown)": "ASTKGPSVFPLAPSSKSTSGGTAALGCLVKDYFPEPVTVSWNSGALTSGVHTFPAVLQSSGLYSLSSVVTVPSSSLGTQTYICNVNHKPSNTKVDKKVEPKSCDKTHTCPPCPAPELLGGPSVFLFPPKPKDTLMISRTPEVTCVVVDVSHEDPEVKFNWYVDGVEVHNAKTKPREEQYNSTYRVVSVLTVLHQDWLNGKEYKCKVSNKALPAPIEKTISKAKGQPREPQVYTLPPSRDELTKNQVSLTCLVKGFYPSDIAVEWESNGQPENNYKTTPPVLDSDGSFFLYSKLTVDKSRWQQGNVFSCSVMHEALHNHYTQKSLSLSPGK", "assay": "Fluorescence intensity, adalimumab biosimilar in CHO cell culture fluid", "format": "binding", "procedure,_shortened": "as §1"}, "IgG [9]": {"test_system": "IgG", "conditions": "ref [16],[17]; cited from earlier work"}, "human-IgG": {"test_system": "human-IgG", "assay": "SpA competition with Fc-III probe/human IgG mixture, fluorescence intensity", "format": "binding", "conditions": "IgG 0.005 g/L (30 nM), Fc-III probe 50 nM, 120 min", "procedure,_shortened": "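Unlabelled SpA serially diluted in PBS and added at 0.02 nM–1 µM final to human IgG (33 nM, 0.005 g/L) plus Fc-III probe (50 nM). PBS alone served as negative control. Incubated 120 min for equilibration, then fluorescence intensity read at Ex 485/Em 535 nm.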"}},
  "data": [
    {"substance": "Fluorescein-Ahx-DCAWHLGELVWCT-NH2 (disulfide) [Fc-III probe]", "values": [
      {"measurement": "Detection limit", "setting": "murine-IgG1; murine IgG1, 100 nM probe in CHO-CCF", "result": 0.1, "unit": "g/L"},
      {"measurement": "Detection limit for murine IgG1 relative to human IgG", "setting": "murine-IgG1; murine IgG1 versus human IgG", "result": 1000, "unit": "times"},
      {"measurement": "Fluorescence intensity increase on addition of HPβCD", "setting": "[1]", "result": 2.1, "unit": "fold"},
      {"measurement": "Binding affinity for IgG, Fc-III versus SpG", "setting": "IgG [2]", "result": "comparable binding affinity for IgG"},
      {"measurement": "Fluorescence intensity increase", "setting": "polyclonal human IgG [3]; 100 nM probe in CHO-CCF, 2.5 g/L human IgG", "result": "~ 1.8 fold"},
      {"measurement": "Limit of detection compared with HPLC or ELISA", "setting": "polyclonal human IgG [3]; IgG in CHO-CCF", "result": "comparable to those of HPLC or ELISA"},
      {"measurement": "Limit of detection by fluorescence intensity", "setting": "polyclonal human IgG [3]; human IgG, 100 nM probe in CHO-CCF, signal > blank intensity + 3StdDev of blank", "result": 0.00025, "unit": "g/L"},
      {"measurement": "Polarization changes, human IgG versus adalimumab biosimilar", "setting": "polyclonal human IgG [4]", "result": "nearly identical fluorescence polarization changes"},
      {"measurement": "Binding to murine IgG1", "setting": "murine IgG1", "result": "binds relatively poorly"},
      {"measurement": "Fold increase in fluorescence intensity at lowest IgG concentration", "setting": "human IgG [5]; 25 nM probe, 0.00025 g/L IgG", "result": 1.16, "unit": "fold"},
      {"measurement": "Linear quantitation range (IgG concentration)", "setting": "human IgG [5]; 2000 nM Fc-III probe, listed as fluorescein labeled Fc-III", "result": "0.025 to 0.1", "unit": "g/L"},
      {"measurement": "Polarization dynamic range, difference between bound and free probe (Δ mP)", "setting": "human IgG [6]; 96-well plate, Ex 485 nm/Em 535 nm", "result": 260, "unit": "mP"},
      {"measurement": "Lowest IgG concentration required to produce half-maximal response", "setting": "human IgG [6]; fluorescence polarization", "result": 0.001, "unit": "g/L"},
      {"measurement": "Binding of human IgG (subtypes 1–4) to Fc-III relative to pure IgG1", "setting": "human IgG [7]", "result": "binds Fc-III less well than pure IgG1"},
      {"measurement": "Fluorescence intensity increase", "setting": "[8]; 100 nM probe in CHO-CCF, 2.5 g/L adalimumab (IgG1 mAb)", "result": "~ 1.8 fold"},
      {"measurement": "Adalimumab biosimilar detected down to", "setting": "[8]; CHO cell culture fluid, fluorescence intensity", "result": 100, "unit": "ng/mL"}
    ]},
    {"substance": "fluorescein-labeled protein A (SpA): fluorescein-labeled protein A, literature comparison", "values": [
      {"measurement": "IgG binding-induced fluorescence enhancement of fluorescein-labeled protein A", "setting": "IgG [9]", "result": "IgG binding-induced fluorescence enhancement"}
    ]},
    {"substance": "SpA: unlabeled Staphylococcal protein A, competitor binding to the same location on Fc as Fc-III", "values": [
      {"measurement": "Fluorescence intensity of Fc-III/IgG mixture with 500 nM SpA", "setting": "human-IgG; 500 nM SpA", "result": "fell to that of free Fc-III probe"},
      {"measurement": "Effect of unlabeled SpA on emission intensity of IgG/Fc-III probe mixture", "setting": "human-IgG; SpA 0.02 nM to 1 µM in PBS", "result": "markedly diminished"}
    ]}
  ]
}
